According to ChEMBL document CHEMBL1152198, “C-2-aryl O-substituted HI-236 derivatives as non-nucleoside HIV-1 reverse-transcriptase inhibitors” (Bioorg Med Chem, 2008):

Key:
MT2 [1] = test: Cytotoxicity against mock-infected human MT2 cells after 5 days by MTT assay; format: cell-based; settings: mt2, 120 h
Summary of the method: (§1)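 Infected (Y181C, MOI 0.1) or mock-infected MT-2 cells at 1×10^5 cells/mL exposed 5 days to graded compound concentrations in RPMI 1640/10% dFBS/kanamycin, triplicate. Viability by MTT (5 h), acidified isopropanol lysis, absorbance 595 nm. CC50 read from triplicate-mean dose-response curves as concentration reducing viable cells by 50%.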

[2] = Therapeutic index, ratio of CC50 for human MT2 cells to EC50 for HIV1 3B; format: cell-based; settings: read-out: Ratio CC50/EC50
Summary of the method: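 MT-2 cells at 1×10^5 cells/mL, HIV-III_B or mock infection at MOI 0.1, 5 days with graded compound, triplicate; MTT read-out at 595 nm. Index computed as CC50 (mock-infected cells) over EC50 (viral replication), both from dose-response curves.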

[3] = system: Human immunodeficiency virus 1; test: Antiviral activity against wild-type HIV1 3B infected in human MT2 cells assessed as inhibition of viral replication after 5 days by MTT assay; settings: Human immunodeficiency virus 1, 3B, MT2, 120 h
[4] = target: Human immunodeficiency virus type 1 reverse transcriptase (Human immunodeficiency virus 1, UniProt Q72547); test: Inhibition of HIV1 3B reverse transcriptase
Summary of the method: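 Steady-state single-nucleotide incorporation: 6 nM RT (active-site titrated) pre-incubated at least 15 min with 1 μM 5'-radiolabeled primer/template, then at least 15 min on ice with inhibitor (DMSO under 2%, DMSO-only control). Started with 5 μM dTTP and 10 mM MgCl2 (final), 15 min at 37 °C, EDTA quench. Products resolved on 20% denaturing PAGE; hyperbolic fit gives IC50.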

[5] = system: Human immunodeficiency virus 1; test: Antiviral activity against nevirapine-resistant HIV1 with reverse transcriptase Y181C mutation in human MT2 cells assessed as inhibition of viral replication after 5 days by MTT assay; format: functional, organism-based; settings: Human immunodeficiency virus 1, MT2, 120 h
Summary of the method: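 MT-2 cells at 1×10^5 cells/mL infected at MOI 0.1 (wild-type HIV-III_B or Y181C mutant), cultured 5 days in RPMI 1640 with 10% dFBS and kanamycin across a range of compound concentrations, triplicate wells. MTT added for 5 h, cells lysed with acidified isopropanol, A595 read. EC50 taken from dose-response curves of triplicate means as concentration inhibiting viral replication by 50%.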

MT2 [6] = test: Cytotoxicity against HIV1 Y181C mutant infected human MT2 cells after 5 days by MTT assay; format: cell-based; settings: mt2, 120 h; summary of the method: as §1
[7] = Therapeutic index, ratio of CC50 for HIV1 Y181C mutant infected human MT2 cells to EC50 for HIV1 with reverse transcriptase Y181C mutation; format: cell-based; settings: read-out: Ratio CC50/EC50
Summary of the method: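 MT-2 cells (1×10^5 cells/mL), infected with Y181C mutant HIV-1 at MOI 0.1 or mock-infected, were cultured 5 days in RPMI 1640 with 10% dFBS and kanamycin at varying compound concentrations, in triplicate. MTT was added for 5 h, cells were lysed with acidified isopropanol, and A595 was read. EC50 (50% inhibition of viral replication) and CC50 (50% loss of viable cells) came from averaged dose-response curves.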

Row | Structure (SMILES) | CC50 (MT2 [1]) [nM] | selectivity ratio [2] | EC50 [3] [nM] | IC50 [4] [nM] | EC50 [5] [nM] | CC50 (MT2 [6]) [nM] | selectivity ratio [7]
1 | COc1ccc(OCCCC#N)c(CCNC(=S)Nc2ccc(Br)cn2)c1 | 3800 | 76 | 50 | – | – | – | –
2 | C#CCOCCOCCOc1ccc(OC)cc1CCNC(=S)Nc1ccc(Br)cn1 | 6800 | 17 | 390 | – | – | – | –
3 | C#CCCCOc1ccc(OC)cc1CCNC(=S)Nc1ccc(Br)cn1 | 10000 | 40 | 250 | 27 | – | – | –
4 | CCCOc1ccc(OC)cc1CCNC(=S)Nc1ccc(Br)cn1 | 100 | 1 | 95 | – | – | – | –
5 | COc1ccc(OCCOCc2ccccc2)c(CCNC(=S)Nc2ccc(Br)cn2)c1 | 5800 | 3 | 2000 | – | – | – | –
6 | COc1ccc(OCc2ccccc2)c(CCNC(=S)Nc2ccc(Br)cn2)c1 | 4000 | 18 | 220 | – | – | – | –
7 | C#CCOCCOc1ccc(OC)cc1CCNC(=S)Nc1ccc(Br)cn1 | 9500 | – | 95 | 41 | – | – | –
8 | C#CCOc1ccc(OC)cc1CCNC(=S)Nc1ccc(Br)cn1 | 100 | 2 | 52 | – | – | – | –
9 | COc1ccc(OCC#N)c(CCNC(=S)Nc2ccc(Br)cn2)c1 | 5500 | 46 | 120 | – | – | – | –
10 | COc1ccc(OCCO)c(CCNC(=S)Nc2ccc(Br)cn2)c1 | 1000 | 83 | 12 | 19 | – | – | –
11 | C=CCOc1ccc(OC)cc1CCNC(=S)Nc1ccc(Br)cn1 | 11000 | 55 | 200 | – | – | – | –
12 | C#CCCOc1ccc(OC)cc1CCNC(=S)Nc1ccc(Br)cn1 | 1000 | 38 | 26 | 3.8 | < 200 | 4000 | > 20
13 | CC#CCOc1ccc(OC)cc1CCNC(=S)Nc1ccc(Br)cn1 | 20000 | 74 | 270 | – | – | – | –
14 | COC(=O)COc1ccc(OC)cc1CCNC(=S)Nc1ccc(Br)cn1 | 48000 | 4 | 12000 | 100 | – | – | –
15 | COc1ccc(OCCCO)c(CCNC(=S)Nc2ccc(Br)cn2)c1 | 8500 | 94 | 98 | 24 | – | – | –
16 | COc1ccc(OC)c(CCNC(=S)Nc2ccc(Br)cn2)c1 | 1000 | 21 | 48 | 28 | 1200 | 18000 | 15
